Measured values from PubChem BioAssay.
The source made the active and inactive calls.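 How the source made its calls, unless noted: active means compounds giving at least 50% inhibition in the cell-based MKP-3 phosphatase rescue imaging test; inactive means the rest.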

Tests used:
[1] = inhibitors of TNFa-induced NFkB p65 translocation, primary screen, imaging, HUVEC, MLSMR starter and 10KST1 sets (AID 438;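 active means inhibition above 20% together with a positive visual image hit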;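 further: compound added about 3h40 before a 20 min TNFalpha stimulation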;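 on inhibition: signal is the nuclear over cytoplasmic p65 intensity ratio per well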); settings: HUVEC TNFa-induced p65 nuclear translocation; cell count: measured here: nuclei count (cytotoxicity indicator), at 2.08 µM; inhibition: at 2 µM, stronger effect = higher value, 0% TNFa-plus-vehicle, 100% no-TNFa wells
[2] = endothelial E-selectin expression blockers – imaging, HUVEC, immunofluorescence, MLSMR starter and 10KST1 sets, primary screen (AID 487;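 active means visually confirmed hit in the image check and inhibition above 20%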;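 on inhibition: signal is fraction of cell area covered by stained E-selectin grains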;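 on nuclei count: 100% = median nuclei count of all wells on the same plate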); settings: HUVEC TNFalpha-induced E-selectin immunofluorescence imaging, at 2 µM; inhibition: stronger effect = higher value; nuclei count: measured here: cell number, toxicity
[3] = Primary imaging screen for DUSP6 inhibitors that restore phospho-Erk in transfected HeLa cells, chemical complementation (AID 609); settings: HeLa MKP-3 transfected, phospho-Erk imaging KS statistic, at 10 µM, cells stimulated with TPA for 15 min;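 on inhibition: phospho-Erk level distribution per well compared with pooled transfected vehicle control wells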
[4] = target: Dual specificity protein phosphatase 6 (Homo sapiens) (UniProt Q16828); assay: as above; settings: HeLa MKP-3 transfected, phospho-Erk imaging KS statistic; at 10 µM; stronger effect = higher value; cells stimulated with TPA for 15 min
Dual specificity protein phosphatase 6 (Homo sapiens), sequence (Q16828 whole entry, looked up): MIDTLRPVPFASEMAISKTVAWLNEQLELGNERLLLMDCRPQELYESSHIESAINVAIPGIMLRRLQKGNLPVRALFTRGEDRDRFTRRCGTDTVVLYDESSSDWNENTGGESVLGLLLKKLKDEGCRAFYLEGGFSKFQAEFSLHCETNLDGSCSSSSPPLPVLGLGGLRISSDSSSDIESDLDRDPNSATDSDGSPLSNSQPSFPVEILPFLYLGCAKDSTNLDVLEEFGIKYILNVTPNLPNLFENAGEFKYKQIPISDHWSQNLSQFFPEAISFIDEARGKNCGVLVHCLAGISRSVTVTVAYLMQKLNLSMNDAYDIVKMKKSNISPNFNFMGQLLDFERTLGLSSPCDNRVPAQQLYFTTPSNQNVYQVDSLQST

[5] = target: Voltage-gated potassium channel subunit beta-2 (Rattus norvegicus) (UniProt P62483); assay: inhibitors of rat Kvbeta2 reductase activity – biochemical, NADPH fluorescence, primary screen (AID 622;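 active means fluorescence slope higher than the sample average by over 3 SD, cut at about -0.22 in these data, passing the limit was not always enough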;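 further: slope of raw intensity against log time taken from 70 to 1610 s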); settings: recombinant KvBeta, 4-cyanobenzaldehyde reduction, at 10 µM, stronger effect = higher value
Voltage-gated potassium channel subunit beta-2 (Rattus norvegicus), sequence (P62483 whole entry, looked up): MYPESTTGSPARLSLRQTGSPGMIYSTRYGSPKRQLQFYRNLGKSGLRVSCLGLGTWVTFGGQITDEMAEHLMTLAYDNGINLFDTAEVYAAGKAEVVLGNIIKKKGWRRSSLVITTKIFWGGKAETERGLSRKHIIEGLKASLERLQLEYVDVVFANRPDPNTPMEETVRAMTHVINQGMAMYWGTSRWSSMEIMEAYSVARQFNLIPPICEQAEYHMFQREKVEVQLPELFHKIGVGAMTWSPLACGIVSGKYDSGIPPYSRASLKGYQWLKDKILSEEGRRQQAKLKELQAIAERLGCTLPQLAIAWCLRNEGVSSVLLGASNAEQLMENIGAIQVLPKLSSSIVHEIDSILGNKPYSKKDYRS

[6] = target: Voltage-gated potassium channel subunit beta-2 (Rattus norvegicus) (UniProt P62483); assay: enhancers of rat Kvbeta2 NADPH turnover – biochemical, NADPH fluorescence, primary screen (AID 623;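 active means NADPH fluorescence slope more negative than the mean of all samples by about 3 SD, 99.7% confidence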;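 further: fluorescence intensity change per second fitted from 20 to 320 s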); settings: Recombinant KvBeta, NADPH fluorescence decrease slope, 10 min; at 10 µM; stronger effect = lower value
[7] = target: Alpha-2C adrenergic receptor (Homo sapiens) (UniProt P18825); assay: compounds altering alpha2C-coupled GIRK flux – cell-based, HEK293 alpha2C/GIRK1/2, thallium flux, primary screen (AID 624;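 active means fluorescence slope after compound addition differing from the mean of all screened samples at 99.7% confidence, in either direction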;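 further: slope of fluorescence ratio to pre-addition baseline per second over 15 to 24 s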); settings: thallium flux BTC fluorescence, at 10 µM, actives lie on both sides
Alpha-2C adrenergic receptor (Homo sapiens), sequence (P18825 whole entry, looked up): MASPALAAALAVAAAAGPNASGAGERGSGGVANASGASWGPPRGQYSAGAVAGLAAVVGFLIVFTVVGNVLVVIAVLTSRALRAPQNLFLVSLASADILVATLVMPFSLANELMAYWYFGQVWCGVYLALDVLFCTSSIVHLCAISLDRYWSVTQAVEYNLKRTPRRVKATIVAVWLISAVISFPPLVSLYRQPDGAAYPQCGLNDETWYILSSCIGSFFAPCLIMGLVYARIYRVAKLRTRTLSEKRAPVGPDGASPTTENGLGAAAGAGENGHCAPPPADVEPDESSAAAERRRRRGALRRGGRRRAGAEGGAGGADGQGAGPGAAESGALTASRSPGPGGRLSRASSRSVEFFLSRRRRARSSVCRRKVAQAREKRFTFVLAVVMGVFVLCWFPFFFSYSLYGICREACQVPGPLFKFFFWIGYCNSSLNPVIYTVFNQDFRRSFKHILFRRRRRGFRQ

[8] = inhibitors of larval lipid processing in zebrafish, primary screen, whole organism, PED6 fluorescence, gall bladder and intestine (AID 686;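 active means a full or partial loss of lipid-probe fluorescence in the fish gall bladder, intestine or both, judged by eye; inactive means no fluorescence loss, or compound toxic to the fish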;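 further: larvae 5 to 7 days old with five fish per well; signal comes from phospholipase A2 cleavage of quenched PED6 carried via bile; overnight exposure to compound and PED6 before scoring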); settings: Zebrafish larvae PED6 lipid processing, fluorescence scoring; screened at 20 µM (by protocol)
Outline: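 Doses: 20 µM single dose. Test system: live zebrafish larvae aged 5-7 days, whole organism. Quantity: five larvae per well. Measured by: By-eye fluorescence microscopy. Reagent: ingested quenched lipid PED6 at 100 nM. Read-out: visual per-well fluorescence inhibition score. Times: overnight exposure of larvae to compound plus PED6.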

[9] = loss of swimming-algae plug formation – whole organism, Chlamydomonas reinhardtii, WT vs cilia-less mutant, absorbance, 96-well, primary screen (AID 463189;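 active means inhibition at or above 50% relative to wild type and mutant plate controls; inactive means inhibition below 50%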;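 further: 0% = wild type cc124 cells in DMSO and 100% = ciliumless bld1 mutant cells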); settings: Chlamydomonas reinhardtii gravitaxis, OD600 absorbance, 2 days; at 10 µM; stronger effect = higher value
[10] = measured here: cell density z-score
[11] = measured here: nuclear c-Myc green intensity z-score
[12] = measured here: nuclear pErk red intensity z-score, stronger effect = higher value

SMILES | cell count [1] | inhibition [1] | inhibition [2] | nuclei count [2] | z-score [3, 10] | z-score [3, 11] | z-score [3, 12] | inhibition [4] | fluorescence slope [5] | NADPH fluorescence slope [6] | slope [7] | outcome [8] | inhibition [9]
CCC(=O)Nc1cc(-c2nn(C)c(=O)c3ccccc23)ccc1N1CCCCC1 | 527 | -10.5% (inactive) | -20.7% (inactive) | 161% | -0.258 | -0.867 | 0.981 | -3.5% (inactive) | -0.373 (inactive) | -2.2e-05 (inactive) | 0.00441 (inactive) | inactive | 25.8% (inactive)
CCN(CC)CCN1C(=O)C(=O)/C(=C(/O)c2ccc(F)cc2)C1c1ccncc1 (centres undefined) | 519 | -13.3% (inactive) | -36.8% (inactive) | 110% | 0.315 | 0.605 | -0.561 | -11.5% (inactive) | -0.542 (inactive) | -1e-05 (inactive) | 0.00505 (inactive) | inactive | -7.51% (inactive)
COc1ccc(/C=N/n2cncn2)cc1COc1ccc(NC(C)=O)cc1 | 307 | -11.9% (inactive) | -81.9% (inactive) | 99.2% | 1.57 | 0.491 | -0.528 | 24.3% (inactive) | -0.402 (inactive) | 3.3e-05 (inactive) | 0.00513 (inactive) | inactive | -6.96% (inactive)
COc1ccc(-c2cn3ccsc3n2)cc1 | 536 | -3% (inactive) | -235% (inactive) | 197% | -1.31 | -1.4 | 1.15 | -8.95% (inactive) | -0.478 (inactive) | -0.000227 (inactive) | 0.00481 (inactive) | inactive | -19.1% (inactive)
Cc1cc(COc2ccccc2OCCN2CCN(C)CC2)no1 | 551 | -2.5% (inactive) | -128% (inactive) | 134% | 0.378 | -1.63 | 0.134 | 5.95% (inactive) | -0.514 (inactive) | -6.1e-05 (inactive) | 0.0049 (inactive) | inactive | 9.35% (inactive)
CCOC(=O)c1c(C)n(C)c2ccc(OC)c(NC(=O)CN3CCSCC3)c12 | 331 | -7.1% (inactive) | 35.2% (inactive) | 91.7% | -1.52 | -0.0806 | 1.39 | 5.42% (inactive) | -0.449 (inactive) | -1.5e-05 (inactive) | 0.0065 (inactive) | inactive | 37% (inactive)
CCCCn1c(C)cc2cc(O)ccc21 | 320 | -9.2% (inactive) | -73.6% (inactive) | 154% | -1.22 | 2.41 | 1.37 | -8.76% (inactive) | -0.432 (inactive) | -0.000136 (inactive) | 0.00664 (inactive) | inactive | -7.64% (inactive)
Cc1ccc(C)c(OCc2nnc(NC(=O)c3ccco3)s2)c1 | 656 | -2.1% (inactive) | 37.1% (inactive) | 191% | -0.0885 | 2.13 | -0.0889 | -4.27% (inactive) | -0.389 (inactive) | -5.4e-05 (inactive) | 0.0056 (inactive) | inactive | -2.58% (inactive)
Cc1cc(=O)oc(C)c1C(=O)N1CCN(Cc2ccc3c(c2)OCO3)CC1 | 387 | -8.4% (inactive) | -58.3% (inactive) | 158% | -0.184 | -0.833 | -0.4 | 9.42% (inactive) | -0.451 (inactive) | -0.000128 (inactive) | 0.00491 (inactive) | inactive | 21.2% (inactive)
Cc1c(NC(=O)C(CC(=O)O)NCc2ccco2)c(=O)n(-c2ccccc2)n1C (centres undefined) | 357 | -8% (inactive) | -112% (inactive) | 164% | -0.725 | 2.03 | 1.41 | -5.26% (inactive) | -0.44 (inactive) | -0.000144 (inactive) | 0.00721 (inactive) | inactive | -0.003% (inactive)
Cc1nnc2n(-c3ccccc3)c(=O)c3c4c(sc3n12)CC(C)CC4 (centres undefined) | 573 | -1.3% (inactive) | 37.3% (inactive) | 92.6% | -0.0616 | 0.767 | -0.493 | 16.1% (inactive) | -0.396 (inactive) | 1.3e-06 (inactive) | 0.00538 (inactive) | inactive | -24.5% (inactive)
COc1ccc(-c2ncncc2-c2csc(C)n2)c(O)c1 | 573 | -4.5% (inactive) | -141% (inactive) | 135% | 0.355 | -1.54 | -0.34 | 1.9e-07% (inactive) | -0.509 (inactive) | -3.3e-05 (inactive) | 0.00463 (inactive) | inactive | 3.68% (inactive)
Cc1ccc2c(=O)c(CN(C)C3CCN(C)CC3)c(C)[nH]c2c1C | 498 | -21.3% (inactive) | -40.5% (inactive) | 142% | 0.488 | 0.313 | -0.364 | 1.12% (inactive) | -0.491 (inactive) | -4.5e-05 (inactive) | 0.00468 (inactive) | inactive | 1.23% (inactive)
